The source of these data is ChEMBL document CHEMBL1153409, “The identification of novel PLC-gamma inhibitors using virtual high throughput screening” (Bioorg Med Chem, 2009).

Each structure is given as a SMILES string. pIC50: −log10 of the molar value. Activity calls are given as the source filed them. The rule behind the calls is not given here.

One may read the inhibition as the change of the read-out against control, counted positive when it falls. A word on the pIC50: it is the negative decadic logarithm of the IC50, by convention in mol/L.

Test [1] deals with T1, 1-phosphatidylinositol 4,5-bisphosphate phosphodiesterase gamma-2 (Homo sapiens) (UniProt P16885).
T1 sequence (whole entry): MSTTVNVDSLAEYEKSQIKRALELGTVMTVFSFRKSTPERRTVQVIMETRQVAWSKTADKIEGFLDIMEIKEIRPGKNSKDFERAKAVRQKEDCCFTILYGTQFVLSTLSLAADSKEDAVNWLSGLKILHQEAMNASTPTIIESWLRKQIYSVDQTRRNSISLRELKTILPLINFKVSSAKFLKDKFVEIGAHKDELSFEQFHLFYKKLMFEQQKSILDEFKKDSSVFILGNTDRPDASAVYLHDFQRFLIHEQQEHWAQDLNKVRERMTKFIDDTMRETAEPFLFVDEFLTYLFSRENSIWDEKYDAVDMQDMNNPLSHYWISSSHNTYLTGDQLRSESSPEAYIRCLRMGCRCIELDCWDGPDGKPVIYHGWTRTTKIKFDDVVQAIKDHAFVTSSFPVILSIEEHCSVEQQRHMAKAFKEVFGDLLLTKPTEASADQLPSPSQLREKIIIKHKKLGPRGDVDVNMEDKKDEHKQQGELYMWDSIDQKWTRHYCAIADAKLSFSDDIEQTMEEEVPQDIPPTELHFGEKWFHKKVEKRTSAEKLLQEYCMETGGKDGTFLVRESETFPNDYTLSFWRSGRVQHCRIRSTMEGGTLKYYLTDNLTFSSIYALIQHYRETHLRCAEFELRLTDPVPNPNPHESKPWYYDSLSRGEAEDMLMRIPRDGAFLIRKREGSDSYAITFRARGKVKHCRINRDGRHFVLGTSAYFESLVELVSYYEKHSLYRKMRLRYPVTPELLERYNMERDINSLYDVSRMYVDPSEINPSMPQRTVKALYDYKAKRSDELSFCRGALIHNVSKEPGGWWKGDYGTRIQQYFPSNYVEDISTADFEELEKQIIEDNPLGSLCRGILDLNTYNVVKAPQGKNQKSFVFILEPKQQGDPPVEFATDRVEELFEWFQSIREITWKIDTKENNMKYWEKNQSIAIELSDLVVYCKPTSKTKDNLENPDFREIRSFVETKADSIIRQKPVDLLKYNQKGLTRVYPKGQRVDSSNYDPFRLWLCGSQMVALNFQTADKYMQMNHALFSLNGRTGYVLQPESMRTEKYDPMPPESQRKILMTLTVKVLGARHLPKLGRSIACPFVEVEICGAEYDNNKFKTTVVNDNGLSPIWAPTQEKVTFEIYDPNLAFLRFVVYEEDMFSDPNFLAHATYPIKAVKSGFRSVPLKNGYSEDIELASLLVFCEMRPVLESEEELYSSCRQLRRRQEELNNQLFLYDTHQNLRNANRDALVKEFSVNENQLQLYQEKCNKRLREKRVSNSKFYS
The test can be described thus: Inhibition of recombinant phospholipase C gamma2 expressed in baculovirus infected Sf9 cells at 50 uM using [3H]PIP2 by flashplate biochemical assay. In short, it runs like this:
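3H-PIP2 Flashplate assay with His-tagged full-length PLC-γ2 from infected Sf-9 cells. Substrate-coated wells (0.1 µCi/well) incubated with enzyme and compound in Tris/NaCl/CaCl2/EGTA/spermine/deoxycholate buffer, pH 7.4, 5% DMSO, room temperature, typically 30 min. Percent inhibition at 50 µM from two measurements, based on CPM versus control wells.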

In test [2] the target is T1, 1-phosphatidylinositol 4,5-bisphosphate phosphodiesterase gamma-2 (Homo sapiens). In words: Inhibition of phospholipase C gamma2 in human A431 cells assessed as reduction of calcium release after 45 mins by FLIPR assay. The format is cell-based. The conditions noted are these: A-431. In a few lines: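 A431 squamous carcinoma cells seeded at 4 × 10^5 per well and kept overnight at 37 °C, 5% CO2. Medium replaced with doubling dilutions of compound in HBSS starting at 100 µM. Calcium 3 dye added with probenecid (2.5 mM final), 45 min at 37 °C, then calcium release read by FLIPR at 37 °C.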

Test [3] has the same target. In words: Inhibition of phospholipase C gamma2 in human A431 cells assessed as reduction of calcium release at 50 uM after 45 mins by FLIPR assay. The format is cell-based. The conditions noted are these: A-431. In a few lines: (§1)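 A431 cells seeded overnight at 4 × 10^5 per well, then given compound in HBSS. Calcium 3 dye with 2.5 mM probenecid, 45 min at 37 °C, FLIPR read at 37 °C. Scoring was semi-quantitative: any decrease in calcium release at 50 µM scored +, at 25 µM ++.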

Test [4] addresses T2, 1-phosphatidylinositol 4,5-bisphosphate phosphodiesterase gamma-2 (Homo sapiens, UniProt P16885).
T2 sequence (P16885 whole entry): T1 sequence (whole entry)
The test can be described thus: Inhibition of recombinant phospholipase C gamma2 expressed in baculovirus infected Sf9 cells using [3H]PIP2 by flashplate biochemical assay. In short, it runs like this:
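Full-length His-tagged PLC-γ2 from baculovirus-infected Sf-9 cells, purified by Talon IMAC. Plates coated 24 h at room temperature with 3H-PIP2 (0.1 µCi/well); enzyme plus inhibitor in 50 mM Tris-HCl, 200 mM NaCl, 100 µM CaCl2, 100 µM EGTA, 100 µM spermine, 0.5 mM deoxycholate, pH 7.4, 5% v/v DMSO final. Scintillation signal loss read at room temperature, typically 30 min; CPM compared with control wells.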

The target of test [5] is T1, 1-phosphatidylinositol 4,5-bisphosphate phosphodiesterase gamma-2 (Homo sapiens). The test can be described thus: Inhibition of phospholipase C gamma2 in human A431 cells assessed as reduction of calcium release at 25 uM after 45 mins by FLIPR assay. The test is classed as cell-based. The conditions noted are these: A-431. In short, it runs like this: as §1

`Cc1ccc(NC(=O)c2sc3nc4c(cc3c2N)C(=O)CCC4)cc1Cl`: the inhibition in test [1] was found to be 100%. For the same molecule, the GC50 entry in test [2] is “inactive”.

With `COc1ccc2c(c1)C1N=CN(CCc3c[nH]c4ccccc34)C(=O)C1N2` (centres undefined), in test [1], the inhibition came to 89%. For the same molecule, in test [3], the “Decrease in calcium release (active/inactive call)” value is “Active”.

For `O=C1NN(c2ccccc2)C(=O)/C1=C/c1coc2ccc(Cl)cc2c1=O`, the inhibition in test [1] was 27%. Further, the GC50 in test [2] was determined as 18 µM.

Take `COc1ccc(-c2cc3nnc(-c4ccccc4)nc3s2)cc1`: in test [4], the pIC50 is 5.40. For the same molecule, the GC50 entry in test [2] is “inactive”.

In the case of `CC(=O)c1ccc(Nc2nnc(-c3ccncc3)s2)cc1`, the inhibition in test [1] amounted to 100%. Further, the “Calcium release inhibition activity at 25 uM” value in test [5] is “Active”.

In the case of `Cc1ccc(S(=O)(=O)NC2=NC(=O)/C(=C\c3ccccc3)S2)cc1`, the inhibition in test [1] turned out to be 82%. The GC50 in test [2] was found to be 15 µM.

`CCCc1nnc(NC(=O)c2cc([N+](=O)[O-])cc([N+](=O)[O-])c2)s1`: the inhibition in test [1] came to 100%. Also, the GC50 entry in test [2] was “inactive”.

Take `Cc1ccc(/C=C2\C(=O)NC(=O)N(c3ccc(Cl)cc3)C2=O)s1`: in test [1], the inhibition came out at 6%. Moreover, in test [2], the GC50 came out at 5 µM.

Consider `N#Cc1ccc(/C=C2/N=C(c3ccccc3)OC2=O)cc1`, for which, in test [4], the pIC50 is 5.70. Besides, the GC50 result in test [2] is “inactive”.

Take `O=c1/c(=C/c2ccccc2[N+](=O)[O-])sc2nc(-c3ccc(F)cc3)nn12`: the inhibition in test [1] is 100%. The GC50 in test [2] was determined as 15 µM.

As for `O=C(NCCc1ccccc1)c1cc2cccc([N+](=O)[O-])c2[nH]1`, the pIC50 in test [4] was 6.00. The GC50 in test [2] stood at 15 µM.

With `Cc1ccc(NC(=O)c2sc3nc4c(cc3c2N)C(=O)CCC4)cc1`, the inhibition in test [1] was found to be 100%. For the same molecule, the GC50 entry in test [2] is “inactive”.

For the molecule `Cc1ccc2c(c1)N/C(=C\C(=O)c1ccc(Cl)cc1)C(=O)O2`, the inhibition in test [1] was determined as 100%. The GC50 in test [2] is 22 µM.

As to `Clc1cccc(-c2nc(-c3ccc(-c4ccon4)s3)no2)c1`, the pIC50 in test [4] is 6.00. Moreover, the GC50 entry in test [2] is “inactive”.

As to `Nc1c(C(=O)Nc2cccc(Cl)c2)sc2nc3c(cc12)C(=O)CCC3`, the inhibition in test [1] is 100%. Moreover, in test [2], the GC50 entry was “inactive”.

Take `Nc1c(C(=O)Nc2cccc(Cl)c2)sc2nc(-c3cccs3)ccc12`: the inhibition in test [1] worked out at 100%. Besides, the “Decrease in calcium release (active/inactive call)” value in test [3] was “Active”.

Turning to `COc1ccc(S(=O)(=O)n2ccc(-c3ccc4c(c3)CCC(C)(C)O4)n2)cc1`, in test [4], the pIC50 is 5.52. For the same molecule, the GC50 in test [2] stood at 30 µM.

In the case of `O=C(Nc1nc2ccccc2c(=O)s1)c1ccc(Cl)cc1`, the pIC50 in test [4] was 5.70. The GC50 result in test [2] was “inactive”.

For `CCOc1ccc2c(c1)C1N=CN(Cc3ccccc3)C(=O)C1N2` (centres undefined), the inhibition in test [1] was found to be 89%. The GC50 entry in test [2] is “inactive”.

With `O=C1C2Nc3ccc(Br)cc3C2N=CN1CCc1ccccc1` (centres undefined), the inhibition in test [1] came to 100%. Further, the GC50 entry in test [2] was “inactive”.

Consider `O=C(Nc1ccc(Cl)cc1)c1cc2cccc([N+](=O)[O-])c2[nH]1`, for which the pIC50 in test [4] was 6.00. The GC50 result in test [2] was “inactive”.

As to `O=S(=O)(Oc1ccc(-c2cnc3ccccc3n2)cc1)c1ccccc1`, the inhibition in test [1] is 100%. Further, the “Calcium release inhibition activity at 25 uM” value in test [5] was “Active”.

With `O=C(Nc1ccc(S(=O)(=O)Nc2nccs2)cc1)c1cccs1`, the inhibition in test [1] is 82%. For the same molecule, in test [2], the GC50 result was “inactive”.

`O=C(Nc1cccc(Cl)c1)Nc1nnc(-c2ccc3c(c2)OCO3)s1`: the inhibition in test [1] worked out at 85%. The “Decrease in calcium release (active/inactive call)” value in test [3] was “Active”.

As for `O=c1/c(=C/c2ccncc2)sc2n1CN(c1ccc(Cl)cc1)CN=2`, the inhibition in test [1] was found to be 100%. The GC50 in test [2] stood at 15 µM.

Turning to `O=C(Nc1ccccc1)Nc1nnc(-c2cccs2)s1`, the inhibition in test [1] was 100%. Moreover, the GC50 result in test [2] is “inactive”.

With `COc1ccc(-c2nnc(NC(=O)c3cccs3)s2)cc1`, the inhibition in test [1] stood at 100%. The GC50 entry in test [2] is “inactive”.

With `O=C(Nc1ccc2oc(=O)ccc2c1)c1ccc(-c2cccc(Cl)c2)o1`, the inhibition in test [1] is 100%. For the same molecule, in test [5], the “Calcium release inhibition activity at 25 uM” value was “Active”.

Regarding `O=[N+]([O-])c1cc(-c2nc(-c3ccccn3)no2)cs1`, the pIC50 in test [4] was 5.70. In test [2], the GC50 result is “inactive”.

Regarding `O=C1C2Nc3ccc(Br)cc3C2N=CN1CCc1ccc(F)cc1` (centres undefined), the inhibition in test [1] stood at 100%. In test [2], the GC50 entry is “inactive”.

Turning to `COc1ccc2[nH]c(C(=O)Nc3nc4ccccc4s3)cc2c1`, in test [4], the negative-log IC50 (pIC50) is 5.30. The GC50 entry in test [2] is “inactive”.

Regarding `Nc1c(C(=O)Nc2cccc(F)c2)sc2nc(-c3ccc(F)cc3)ccc12`, the inhibition in test [1] amounted to 100%. The “Decrease in calcium release (active/inactive call)” value in test [3] was “Active”.

Turning to `COc1ccc(Cl)cc1C(=O)Nc1nc2ccc([N+](=O)[O-])cc2s1`, the inhibition in test [1] came to 100%. Moreover, in test [5], the “Calcium release inhibition activity at 25 uM” value was “Active”.

For `O=C1OC(c2ccc([N+](=O)[O-])cc2)=N/C1=C/c1cccs1`, the pIC50 in test [4] is 4.92. Further, the “Decrease in calcium release (active/inactive call)” value in test [3] was “Active”.

As for `O=C1C2Nc3ccc(Br)cc3C2N=CN1CCC1=CCCCC1` (centres undefined), in test [1], the inhibition was 100%. In test [2], the GC50 entry was “inactive”.

As to `CCCOc1ccc(-c2nnc(NC(=O)c3cccs3)s2)cc1`, the inhibition in test [1] is 67%. The GC50 result in test [2] was “inactive”.

In the case of `O=C(NC(=O)c1ccccc1Cl)Nc1ccc2c(c1)S(=O)(=O)C=C2`, the negative-log IC50 (pIC50) in test [4] was 5.02. Further, the GC50 result in test [2] was “inactive”.
